From ChEMBL document CHEMBL1134684, “Phenoxypropoxybiguanides, prodrugs of DHFR-inhibiting diaminotriazine antimalarials” (J Med Chem, 2001)
≈ marks a conversion by molar mass, not a printed value.

Assays:
Mus musculus [1] = species: Mus musculus; test: Dose needed to increase the 100% survival of treated animals (mouse), to twice the number of days; assay type: ADME, organism-based; settings: in vivo
Mus musculus [2] = species: Mus musculus; test: Dose required for 100%, 31 day survival of Plasmodium berghei inoculated mice (Mus musculus).; assay type: ADME, organism-based; settings: in vivo, 744 h
Procedure, shortened: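 Same mouse P. berghei KBG-173 model, with ip infection on day 0 and oral bid treatment on days 3, 4 and 5. The experiment runs 31 days. The complete survival dose is the dose at which all animals are alive on day 31.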

[3] = In vivo antimalarial activity against Plasmodium berghei in mice (Mus musculus) after 6 days; assay type: functional; settings: 144 h
Procedure, shortened: (§1)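 Male or female CD-1 mice (4-5 weeks, 20-25 g) infected ip on day 0 with 5 × 10⁴ P. berghei KBG-173 parasitized erythrocytes. Oral doses in 0.5% hydroxyethylcellulose/0.1% Tween-80, given bid 6 h apart on days 3, 4 and 5, computed as free base. Giemsa-stained tail-blood smears on day 6 give % infected RBC. ED90 is the dose reducing parasitemia to 10% of untreated infected controls.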

Plasmodium falciparum [4] = test: In vitro antimalarial activity against Plasmodium falciparum W2; assay type: functional, organism-based
Procedure, shortened: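 Chloroquine-, quinine-, sulfadoxine- and pyrimethamine-resistant Indochina W-2 clone tested in a semiautomated microdilution assay. Graded drug concentrations incubated 66 h in medium with physiological folic acid. Read-out is inhibition of radiolabeled hypoxanthine incorporation.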

Plasmodium falciparum [5] = test: In vitro antimalarial activity against Plasmodium falciparum K1; assay type: functional
Procedure, shortened: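 K1 parasites synchronized with 5% sorbitol. Drugs in methanol or DMSO, 2-fold serially diluted. Cultures at 2% hematocrit and 0.5% parasitemia (>95% rings) in 10% human serum under 5% O₂/5% CO₂/90% N₂ at 37.5 °C for 24-30 h. Romanowsky-stained thick films scored. MIC is the lowest concentration preventing >90% maturation to normal schizonts.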

Mus musculus [6] = test: Compound was tested in vivo for antimalarial activity against Plasmodium berghei in mice (Mus musculus) after 6 days of administration (ED90 is the dose necessary to reduce the percentage of infected cells to 10% of the level found in the infected untreated controls); assay type: functional; settings: 144 h; procedure, shortened: as §1
Mus musculus [7] = species: Mus musculus; test: Dose required by the animals(mouse) to survive after 31 days; assay type: ADME, organism-based; settings: in vivo, 744 h
Procedure, shortened: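 P. berghei KBG-173 in male or female CD-1 mice (4-5 weeks, 20-25 g), infected ip on day 0 with 5 × 10⁴ parasitized erythrocytes. Oral doses in 0.5% hydroxyethylcellulose/0.1% Tween-80 (10 mL/kg, free base), bid 6 h apart on days 3-5. Experiment run 31 days; complete survival dose = dose at which all animals survive to day 31.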

| SMILES | ED (Mus musculus [1]) [mg/kg] | Dose (Mus musculus [2]) [mg/kg] | ED90 [3] [mg/kg] | IC50 (Plasmodium falciparum [4]) [ng/mL] | IC90 (Plasmodium falciparum [5]) [ng/mL] | also measured |
| --- | --- | --- | --- | --- | --- | --- |
| CC(C)/N=C(N)/N=C(\N)NOCCCOc1cccc2ccccc12.Cl | 185 | 495 | > 256 | – | – | – |
| CC(C)/N=C(N)/N=C(\N)NOCCCSc1ccc(F)cc1.Cl | 109 | 183 | 70 | – | – | – |
| Cc1ccc(SCCCON/C(N)=N/C(N)=N/C(C)C)cc1.Cl | 117 | 265 | 92 | – | – | – |
| Cc1cc(C)c(C)c(OCCCON/C(N)=N/C(N)=N/C(C)C)c1.Cl | > 128 | – | < 128 | – | – | – |
| CC(C)/N=C(N)/N=C(\N)NOCCCOc1cc(F)cc(F)c1F.Cl | 107 | 180 | 74 | – | – | – |
| CC(C)/N=C(N)/N=C(\N)NOCCCOc1cc(F)c(F)cc1F.Cl | 71 | 128 | 18 | – | – | – |
| CC(C)/N=C(N)/N=C(\N)NOCCCOc1ccc2ccccc2c1.Cl | < 128 | – | < 128 | – | – | – |
| Cc1ccc(OCCCON/C(N)=N/C(N)=N/C(C)C)cc1C.Cl | > 128 | – | > 128 | – | – | – |
| Cc1cc(OCCCON/C(N)=N/C(N)=N/C(C)C)ccc1C(C)C.Cl | 128 | – | < 128 | – | – | – |
| Cc1ccc(OCCCON/C(N)=N/C(N)=N/C(C)C)c(C)c1.Cl | 170 | 235 | 120 | – | – | – |
| CC1(C)N=C(N)N=C(N)N1OCCCOc1cccc(C(F)(F)F)c1.Cl | – | – | – | 0.0299 | 2.5 | – |
| Cc1cccc(OCCCON2C(N)=NC(N)=NC2(C)C)c1.Cl | – | – | – | 0.0416 | 0.37 | – |
| CC1(C)N=C(N)N=C(N)N1OCCCOc1ccc(Br)cc1.Cl | – | – | – | – | 0.4 | – |
| CC1(C)N=C(N)N=C(N)N1OCCCOc1ccc(F)cc1.Cl | – | – | – | – | 0.63 | – |
| CC1(C)N=C(N)N=C(N)N1OCCCSc1ccc(F)cc1.Cl | – | – | – | 0.0222 | 1.25 | – |
| COc1ccc(OCCCON2C(N)=NC(N)=NC2(C)C)cc1.Cl | – | – | – | 0.0342 | 0.32 | – |
| CC1(C)N=C(N)N=C(N)N1OCCCOc1cc(F)cc(F)c1F.Cl | – | – | – | 0.0301 | 0.63 | – |
| CC1(C)N=C(N)N=C(N)N1OCCCOc1cc(F)c(F)cc1F.Cl | – | – | – | 0.032 | 0.94 | – |
| Cc1cc(OCCCON2C(N)=NC(N)=NC2(C)C)ccc1C(C)C.Cl | – | – | – | 0.0719 | 11.7 | – |
| COc1cc(OCCCON2C(N)=NC(N)=NC2(C)C)cc(OC)c1OC.Cl | – | – | – | 0.211 | 1.25 | – |
| CCc1ccc(OCCCO/N=C(N)/N=C(\N)NC(C)C)cc1.Cl | 158 | 505 | 96 | – | – | – |
| CC1(C)N=C(N)N=C(N)N1OCCCOc1ccc([N+](=O)[O-])cc1.Cl | – | – | – | 0.0299 | 0.32 | – |
| CC(C)/N=C(N)/N=C(\N)NOCCCOc1cccc(C(F)(F)F)c1.Cl | 73 | 140 | 27 | – | – | – |
| Cc1cccc(OCCCON/C(N)=N/C(N)=N/C(C)C)c1.Cl | > 128 | – | > 128 | – | – | – |
| COc1ccc(OCCCO/N=C(N)/N=C(\N)NC(C)C)cc1.Cl | > 128 | – | > 128 | – | – | – |
| Cc1ccc(OCCCON/C(N)=N/C(N)=N/C(C)C)cc1.Cl | 265 | 445 | 113 | – | – | – |
| CC(C)/N=C(N)/N=C(\N)NOCCCOc1ccc(C(C)(C)C)cc1.Cl | 460 | 1480 | > 128 | – | – | – |
| CC(C)/N=C(N)/N=C(\N)NOCCCOc1ccc(F)cc1F.Cl | > 128 | – | > 128 | – | – | – |

| SMILES | ED (Mus musculus [1]) [mg/kg] | Dose (Mus musculus [2]) [mg/kg] | ED90 [3] [mg/kg] | IC50 (Plasmodium falciparum [4]) [ng/mL] | IC90 (Plasmodium falciparum [5]) [ng/mL] | also measured |
| --- | --- | --- | --- | --- | --- | --- |
| CC(C)/N=C(N)/N=C(\N)NOCCCOc1ccc(F)c(F)c1.Cl | 27 | 77 | < 16 | – | – | – |
| CC(C)/N=C(N)/N=C(\N)NOCCCOc1ccccc1.Cl | 165 | 540 | 124 | – | – | – |
| CC1(C)N=C(N)N=C(N)N1OCCCOc1ccc2ccccc2c1.Cl | – | – | – | 0.0333 | 1.56 | – |
| CC1(C)N=C(N)N=C(N)N1OCCCOc1ccc(F)c(F)c1.Cl | – | – | – | 0.0332 | 0.38 | – |
| CC1(C)N=C(N)N=C(N)N1OCCCOc1ccc(F)cc1F.Cl | – | – | – | 0.0285 | 0.42 | – |
| CC1(C)N=C(N)N=C(N)N1OCCc1cccc(C(F)(F)F)c1.Cl | – | – | – | 0.184 | 40 | – |
| CC(C)/N=C(N)/N=C(\N)NOCc1ccc(Cl)c(Cl)c1 | 22 | 32 | < 8 | – | – | – |
| N=C(NOCCCOc1cc(Cl)c(Cl)cc1Cl)NC(=N)NC1CCCCC1 | 275 | 470 | > 256 | – | – | – |
| CC(C)/N=C(N)/N=C(\N)NOCCCSc1cc(Cl)ccc1Cl | > 128 | – | < 128 | – | – | – |
| CC1(C)N=C(N)N=C(N)N1OCCCSc1ccc(Cl)cc1 | – | – | – | 0.0288 (≈ 0.0842 nM) | 2.08 (≈ 6.08 nM) | – |
| CC(C)/N=C(N)/N=C(\N)NOCCCOc1ccc(F)cc1 | 30 | 90 | < 16 | – | – | – |
| CC(C)/N=C(N)/N=C(\N)NOCCCOc1ccc(Br)cc1 | 64 | 135 | < 32 | – | – | – |
| CC(C)/N=C(N)/N=C(\N)NOCCCSc1ccc(Cl)cc1 | 112 | 182 | 73 | – | – | – |
| CC(C)/N=C(N)/N=C(\N)NOCCCOc1ccc(Cl)cc1Cl | 28 | 64 | 17 | – | – | – |
| CC(C)NC(=N)NC(=N)NOCCCOc1ccc(Cl)cc1 | 26 | 79 | < 16 | – | – | – |
| CC(C)NC(=N)NC(=N)NOCCCOc1cc(Cl)c(Cl)cc1Cl | 30 | 76 | < 16 | – | – | – |
| CC1(C)N=C(N)N=C(N)N1OCCOc1cc(Cl)c(Cl)cc1Cl | – | – | – | 0.278 (≈ 0.73 nM) | 40 (≈ 105 nM) | – |
| CC1(C)N=C(N)N=C(N)N1OCCCSc1cc(Cl)ccc1Cl | – | – | – | 0.0254 (≈ 0.0675 nM) | 2.08 (≈ 5.53 nM) | – |
| CCCCCCCCCC1N=C(N)N=C(N)N1OCCCOc1cc(Cl)c(Cl)cc1Cl (centres undefined) | – | – | – | > 0.5 | > 640 | – |
| CC1(C)N=C(N)N=C(N)N1OCCCOc1cc(Cl)c(Cl)cc1Cl | – | – | – | 0.047 (≈ 0.119 nM) | 1.43 (≈ 3.62 nM) | – |
| CC1(C)N=C(N)N=C(N)N1OCCCOc1ccc(Cl)cc1 | – | – | – | – | 0.63 (≈ 1.93 nM) | – |
| CC1(C)NC(N)=NC(=N)N1OCCCOc1ccc(Cl)cc1Cl | – | – | – | 0.0379 (≈ 0.105 nM) | 1.67 (≈ 4.64 nM) | – |
| N=C1N=C(N)NC2(CCCCC2)N1OCCCOc1cc(Cl)c(Cl)cc1Cl | – | – | – | 0.113 (≈ 0.26 nM) | 66.7 (≈ 153 nM) | – |
| CC(C)NC(=N)NC(=N)NOCCCOc1ccc(Cl)c(Cl)c1 | 16 | 33 | < 16 | – | – | – |
| CCN(CC)CCCC(C)Nc1ccnc2cc(Cl)ccc12 (centres undefined) [CHLOROQUINE] | – | – | – | – | – | ED90 (Mus musculus [6]): 3 mg/kg; Complete survival dose (Mus musculus [7]): 256 mg/kg |
| CC1(C)N=C(N)N=C(N)N1c1ccc(Cl)cc1 [CYCLOGUANIL] | – | – | – | > 0.5 | 152 (≈ 604 nM) | – |
| CCc1nc(N)nc(N)c1-c1ccc(Cl)cc1 [PYRIMETHAMINE] | – | – | – | – | 1740 (≈ 7020 nM) | ED90 (Mus musculus [6]): 1.2 mg/kg; Complete survival dose (Mus musculus [7]): 400 mg/kg |
